# UPR CHOP act = activators of apoptotic arm of unfolded protein response (CHOP). CHO-CHOP luciferase reporter, UPR activation, luminescence; percent of tunicamycin response over DMSO baseline. activation, % at 10 µM. 330,000 tested, 0.34% active. AID 449763;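 active means at 10 µM dose, activation of 40% or more, normalized to positive control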
#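 Test system: CHO CHOP reporter cells. Input: 500 CHO-CHOP cells per well. Medium: F12 with 10% FBS. Technique: luciferase luminescence. Measure: percent activation relative to tunicamycin control. Dosing: 10 µM compound, 0.5% DMSO. Timing: 16-18 h cell attachment, then 6 h compound exposure, 37 °C.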
# GRIN3A LBD mod = NR3A (human) ligand-binding domain modulation; NR3A LBD differential scanning fluorimetry, Tm shift; 0% = protein alone, 100% = glycine-bound protein; Tm shift relative to glycine control, % at 25 µM; 340,000 tested, 2.5% active; AID 1259313;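 active means melting temperature shift of at least 10% of the positive control shift, at one fixed dose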
# aDG glyco act = alpha-DG glycosylation activation | activation, % at 10 µM | Pro5-aDG cells, alpha-DG glycosylation AlphaScreen (IIH6); 0% Pro5, 100% B10-LARGE cell signal | 360,000 tested, 0.22% active;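 active means activation of at least 8% versus controls, or a plate z-score of at least 8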;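 further: Pro5 are CHO cells carrying HIG-tagged alpha-DG that lacks glycosylation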
# MPTP block = inhibitors of mitochondrial permeability transition pore; isolated mouse mitochondria, Ca2+ swelling absorbance, 30 min; inhibition, % at 10 µM; 360,000 tested, 1.4% active; AID 602449;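 active means inhibition of 50% or more, scaled per plate between neutral and stimulator controls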
# CHOP inh = blocks CHOP induction under ER stress; inhibition, % at 10 µM; AID 2732; CHO-K1 CHOP-promoter luciferase, tunicamycin-induced, 15-18 h; 220,000 tested, 3.8% active;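 active means compounds that reduced the stress-induced luciferase reporter signal by more than about 70% of percent inhibition, limit read from the data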
# XBP1 UPR activ = adaptive UPR (XBP1) activation | CHO-XBP1 luciferase reporter, IRE1-XBP1 UPR activation, luminescence; percent of tunicamycin response, DMSO as zero | activation, % at 20 µM | 330,000 tested, 0.33% active | AID 463104;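 active means versus positive control, 20 µM dose yields 30% or more activation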
#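 Material: IRE1-XBP1 luciferase reporter CHO line / Quantity: one thousand reporter cells per well / Buffer or medium: F12 with 10% serum / Compound: 20 µM single concentration, DMSO 1% / Times: 6 h treatment, 37 °C / Detection: Steady-Glo luciferase glow luminescence, 10 min after reagent addition / Benchmarks: tunicamycin high, DMSO low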
# CHOP inh conf = confirmation of CHOP induction inhibitors; shares compounds with CHOP inh; CHO-CHOP promoter luciferase reporter, tunicamycin-induced, luminescence; inhibition, % at 10 µM; 2,100 tested, 45% active;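 active means mean of three repeat readings of reporter signal inhibition above a set limit, cut at about 70% in these data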
# Hits are given with their value; 0 = inactive; - = no result shown. In the library only some 5.6% were active in any assay of this set; here they are far more common.
SMILES,UPR CHOP act,GRIN3A LBD mod,aDG glyco act,MPTP block,CHOP inh,XBP1 UPR activ,CHOP inh conf
COCCn1c(=NC(=O)c2cc3ccccc3oc2=O)sc2cc(S(N)(=O)=O)ccc21,0,0,0,0,101,0,0
CCOc1ccc(NC(=O)CN(C)C(=O)c2ccccc2OCCOc2ccccc2)cc1OCC,0,0,0,0,-,0,-
Cc1ccc(S(=O)(=O)N(C)CC(=O)O/N=C(\N)c2cccc(Br)c2)cc1,0,0,0,0,-,0,-
C[C@H]1CN([C@@H](C)CO)C(=O)CCCn2nncc2CO[C@@H]1CN(C)S(=O)(=O)c1ccc(-n2cccn2)cc1,-,-,0,0,-,-,-
COC(=O)CCC(=O)OC1(C)C(=O)C=C2C=C(C3CC3)OC=C2C1=O (stereo not given),0,-,-,-,-,0,-
Fc1ccc(-n2nnnc2-c2cnc(-c3cccs3)nc2C(F)(F)F)cc1,0,0,0,0,105.2,0,120.6
O=C(N/N=C/C(Br)=C/c1ccccc1)c1cc(-c2ccco2)[nH]n1,0,22,0,0,103,0,0
CCOC(=O)C[C@H]1c2cc(C(F)(F)F)ccc2S(=O)(=O)N1Cc1ccccc1,0,0,0,0,-,0,-
CC(C)(C)c1ccc(OCC(=O)N/N=C/C2CC=CCC2)cc1 (stereo not given),0,0,0,0,99,0,99
Cc1ccc(-c2ccc(/C=C(\C#N)C(=O)Nc3cc(C)nn3-c3ccccc3)o2)cc1,55,-,-,-,104,46,89
CCOC(=O)CSC1=NC(=O)/C(=C\c2ccc(OC(C)=O)cc2)S1,0,0,0,0,106,0,0
COc1cc2[nH]c(=S)n(Cc3ccc(C)cc3)c(=O)c2cc1OC,0,0,0,0,0,0,-
Cc1cccc(N2CCN(C(=O)c3c(C)nn(Cc4ccccc4Cl)c3C)CC2)c1C,0,0,0,0,103,0,86
CCc1sc(C(=O)Nc2nccs2)cc1C,0,0,0,0,-,0,-
O=C(OCn1ncc(Cl)c(Cl)c1=O)c1ccc(C(F)(F)F)cc1,0,0,0,0,104,0,116
COC(=O)C1=C(C)N(C)C(C)=C(C(=O)OC)C1c1ccsc1,0,12,0,0,0,0,-
O=C(COC(=O)C1CCC(=O)N1)Nc1cccc([N+](=O)[O-])c1 (stereo not given),0,0,0,0,-,0,-
ON=C1c2ccccc2-c2ccccc21,0,0,0,0,-,0,-
NS(=O)(=O)c1ccc(-n2nncc2-c2ccco2)cc1,0,0,0,0,-,0,-
CC(C)(C)c1ccc(OCC(=O)N/N=C/c2ccc(N3CCOCC3)cc2)cc1,0,0,0,0,105,0,0
O=C(COC(=O)c1ccccc1O)Nc1cccc2ccccc12,0,0,0,0,-,0,-
Cc1onc(-c2ccccc2)c1-c1nnc(CN2CCN(S(=O)(=O)c3ccccc3)CC2)o1,0,0,0,0,-,0,-
CC(C)(C)C(=O)Cn1ncc(Br)c(Br)c1=O,-,0,0,0,104,-,85
O=C(Nc1ccccc1-c1nc2ccccc2[nH]1)c1sc2ccccc2c1Cl,0,-,-,-,97,0,106
CSCCC(NS(=O)(=O)c1ccc(Cl)cc1)C(=O)OCc1cccc(Cl)c1 (stereo not given),0,0,0,0,106,0,0
SMILES,UPR CHOP act,GRIN3A LBD mod,aDG glyco act,MPTP block,CHOP inh,XBP1 UPR activ,CHOP inh conf
Fc1cccc(Nc2nc3ccccc3n3nnnc23)c1,0,0,0,0,87.4,0,-
O=C(CNc1cccc2ccccc12)N/N=C/C(Br)=C/c1ccccc1,0,16,0,0,106,0,0
CC1C(=O)N2CCCc3cc(NC(=O)C(=O)NCCCc4ccccc4)cc1c32 (stereo not given),0,0,0,0,-,0,-
Cn1c(=O)c2c(nc(N3CCc4ccccc4C3)n2Cc2ccc(Br)cc2)n(C)c1=O,0,11,0,0,0,0,-
COc1ccc(CCNC(=O)c2nnn(-c3ccc4c(c3)OCCO4)c2N)cc1OC,0,0,0,0,97,0,84
N/C(=N\OC(=O)COc1ccc(Cl)cc1Cl)c1ccccn1,0,0,0,0,0,0,-
O=C(Nc1ccccc1O)c1c(O)c2c([nH]c1=O)CCCC2,0,14,0,0,103,0,126
O=C(Nc1ccc(N2CCOCC2)cc1)c1ccc(Cl)c(S(=O)(=O)N2CCCCC2)c1,0,0,0,0,-,0,-
C[C@@H]1CC=C[C@H]2[C@H]1C(=O)N(Cc1ccccc1)[C@H]2c1ccoc1,0,0,0,0,0,0,-
C(=N\Nc1nc(Nc2ccccc2)nc(Nc2ccccc2)n1)/c1cccnc1,0,27,0,0,97,0,0
O=C(Nc1ccon1)c1ccc(N2CCCCC2)c([N+](=O)[O-])c1,0,0,0,0,0,0,-
Cc1ccc2oc(-c3cccc(NC(=O)Cn4cnc5c(=O)n(C)c(=O)n(C)c54)c3)nc2c1,0,-,-,-,104,0,0
CCCS(=O)(=O)NC(=O)C1(C)CCN(C(=O)C2(c3ccc(Cl)cc3)CCCC2)C1 (stereo not given),-,-,0,0,-,-,-
O=C(Cn1nnc(-c2ccccc2)n1)OCc1ccccc1,0,0,0,0,76,0,-
Nc1cc(N)c(OCC(F)(F)F)cc1OCC(F)(F)F,0,0,0,0,102,0,0
CCOc1ccc(-n2c(SCC(=O)N3CCc4ccccc43)nnc2-c2c[nH]c3ccccc23)cc1,0,0,0,0,0,0,-
COC(=O)c1[nH]c2ccc(C)cc2c1NC(=O)Nc1ccc(OC)cc1,0,0,0,0,101.0,0,0
O=c1c2ccccc2nc2n1CCN2Cc1ccc(Cl)cc1,0,0,0,0,99,0,95
Cc1noc(C)c1NC(=O)Nc1cccc2c1O[C@H](CN(C)S(=O)(=O)c1cn(C)cn1)[C@@H](C)CN([C@H](C)CO)C2=O,0,0,0,0,-,0,-
CC1(C(=O)Nc2cccc(OC(F)(F)F)c2)Cc2c(-c3ccc(C(N)=O)cc3)ccnc2O1 (stereo not given),-,-,0,0,-,-,-
CN(C)CCN(C(=O)c1ccc(C(=O)c2ccccc2)cc1)c1nc2cc3c(cc2s1)OCO3,0,11,0,0,-,0,-
CCOC(=O)c1c(NC(=O)c2nn(CC)cc2Br)sc2c1CCCCC2,0,0,0,0,0,0,-
